Measured values reported in ChEMBL document CHEMBL4052817 (J Med Chem, 2017).
Activity calls are given as the source filed them. No cut-off for these calls is given here.

Key:
Renca = experiment: Antitumor activity against mouse Renca tumor model administered as monotherapy; assay type: functional
CT26 = experiment: Antitumor activity against mouse CT26 tumor model administered as monotherapy; assay type: functional
[1] = Drug excretion in rat bile assessed as (R)-3-(5-fluoro-1H-indol-3-yl)pyrrolidine-2,5-dione; assay type: ADME; settings: in vivo
Outline: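 Racemate dosed to rats (urine and bile collected) and to dogs (urine collected). The percentage of the dose excreted as unchanged (R)-enantiomer was measured.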

Canis familiaris [2] = experiment: Half life in beagle dog assessed as (R)-3-(5-fluoro-1H-indol-3-yl)pyrrolidine-2,5-dione at 3 mg/kg, po; assay type: ADME, organism-based, Canis lupus familiaris; settings: in vivo
Cytochrome P450 2C19 [3] = biological target: T1, Cytochrome P450 2C19 (Homo sapiens, UniProt P33261); experiment: Inhibition of CYP2C19 (unknown origin); assay type: ADME
T1 sequence (P33261 whole entry): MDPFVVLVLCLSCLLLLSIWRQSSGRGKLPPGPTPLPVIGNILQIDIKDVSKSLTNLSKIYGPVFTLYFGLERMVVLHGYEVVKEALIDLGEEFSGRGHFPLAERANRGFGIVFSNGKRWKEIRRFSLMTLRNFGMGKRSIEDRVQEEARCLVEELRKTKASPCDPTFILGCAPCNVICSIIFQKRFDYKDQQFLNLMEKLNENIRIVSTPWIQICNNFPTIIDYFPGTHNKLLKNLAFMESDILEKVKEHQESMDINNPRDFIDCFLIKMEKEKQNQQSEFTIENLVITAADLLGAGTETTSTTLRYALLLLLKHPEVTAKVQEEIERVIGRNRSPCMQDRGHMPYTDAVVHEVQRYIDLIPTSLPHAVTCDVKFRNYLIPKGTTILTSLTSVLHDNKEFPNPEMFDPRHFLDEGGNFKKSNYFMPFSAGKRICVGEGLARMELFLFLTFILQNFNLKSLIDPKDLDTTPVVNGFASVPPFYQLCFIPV

Canis familiaris [4] = experiment: Volume of distribution at steady state in beagle dog assessed as (R)-3-(5-fluoro-1H-indol-3-yl)pyrrolidine-2,5-dione at 1 mg/kg, iv by LC-MS/MS method; assay type: ADME, organism-based, Canis lupus familiaris; settings: in vivo
Rattus norvegicus [5] = experiment: AUC (infinity) in Wistar-Han rat assessed as (R)-3-(5-fluoro-1H-indol-3-yl)pyrrolidine-2,5-dione at 1 mg/kg, iv by LC-MS/MS method; assay type: ADME, organism-based; design: dose 1 mg/kg, time infinity, route intravenous; settings: in vivo
Outline: (§1)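 Racemate given as a single 1 mg/kg IV dose to male CD-1 mice, Wistar-Han rats or beagle dogs (n=3 per species). Plasma levels of the (R)-enantiomer measured by chiral LC-MS/MS. Mean AUCinf, CLp, Vss and t1/2 reported.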

Cytochrome P450 2C9 = Cytochrome P450 2C9 (Homo sapiens, UniProt P11712); experiment: Time/NADPH-dependent inhibition of CYP2C9 (unknown origin); assay type: ADME
Chain of Cytochrome P450 2C9 (P11712 whole entry): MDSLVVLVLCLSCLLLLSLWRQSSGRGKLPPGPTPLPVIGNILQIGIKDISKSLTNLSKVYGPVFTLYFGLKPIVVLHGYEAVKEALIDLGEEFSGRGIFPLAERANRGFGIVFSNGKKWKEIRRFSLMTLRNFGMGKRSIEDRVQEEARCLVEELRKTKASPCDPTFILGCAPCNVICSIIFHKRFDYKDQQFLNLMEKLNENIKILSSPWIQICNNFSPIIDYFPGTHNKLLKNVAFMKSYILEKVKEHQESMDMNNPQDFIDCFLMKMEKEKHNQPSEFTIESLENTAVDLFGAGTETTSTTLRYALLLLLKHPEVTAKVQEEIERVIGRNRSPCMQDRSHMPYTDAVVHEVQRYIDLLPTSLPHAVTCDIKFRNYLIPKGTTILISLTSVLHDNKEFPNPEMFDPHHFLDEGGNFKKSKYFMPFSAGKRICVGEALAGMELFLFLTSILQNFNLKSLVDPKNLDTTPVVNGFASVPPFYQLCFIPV

Mus musculus [6] = experiment: AUC (infinity) in CD-1 mouse assessed as (R)-3-(5-fluoro-1H-indol-3-yl)pyrrolidine-2,5-dione at 3 mg/kg, po; assay type: ADME, organism-based; design: dose 3 mg/kg, route oral, time infinity; settings: in vivo
[7] = biological target: Indoleamine 2,3-dioxygenase 2 (Homo sapiens) (UniProt Q6ZQW0); experiment: Inhibition of human recombinant IDO-2 up to 200 uM using tryptophan as substrate after 22 mins by LC-MS/MS method
Chain of Indoleamine 2,3-dioxygenase 2 (Homo sapiens) (Q6ZQW0 whole entry): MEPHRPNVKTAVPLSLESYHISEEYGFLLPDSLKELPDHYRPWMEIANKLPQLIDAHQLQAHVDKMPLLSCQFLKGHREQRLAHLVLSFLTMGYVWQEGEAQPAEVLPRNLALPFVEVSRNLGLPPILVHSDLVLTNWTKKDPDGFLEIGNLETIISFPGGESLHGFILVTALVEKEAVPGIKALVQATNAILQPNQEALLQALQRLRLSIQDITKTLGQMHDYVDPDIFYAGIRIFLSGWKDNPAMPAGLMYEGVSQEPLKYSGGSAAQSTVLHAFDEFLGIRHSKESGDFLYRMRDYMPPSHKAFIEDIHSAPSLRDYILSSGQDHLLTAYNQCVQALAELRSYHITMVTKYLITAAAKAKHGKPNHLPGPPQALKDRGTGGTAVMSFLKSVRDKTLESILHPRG
Outline: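 Human IDO2 at 250 nM with inhibitor in duplicate, room temperature, in Mg/Ca-free PBS with 20 mM ascorbate, 10 μM methylene blue, 800 nM catalase, 15 μM tryptophan; HCl stop after 22 min; kynurenine quantified by RapidFire SPE-MS/MS; two replicates, geometric means.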

Cytochrome P450 3A4 = Cytochrome P450 3A4 (Homo sapiens, UniProt P08684); experiment: Time-dependent inhibition of CYP3A4 (unknown origin); assay type: ADME
Chain of Cytochrome P450 3A4 (P08684 whole entry): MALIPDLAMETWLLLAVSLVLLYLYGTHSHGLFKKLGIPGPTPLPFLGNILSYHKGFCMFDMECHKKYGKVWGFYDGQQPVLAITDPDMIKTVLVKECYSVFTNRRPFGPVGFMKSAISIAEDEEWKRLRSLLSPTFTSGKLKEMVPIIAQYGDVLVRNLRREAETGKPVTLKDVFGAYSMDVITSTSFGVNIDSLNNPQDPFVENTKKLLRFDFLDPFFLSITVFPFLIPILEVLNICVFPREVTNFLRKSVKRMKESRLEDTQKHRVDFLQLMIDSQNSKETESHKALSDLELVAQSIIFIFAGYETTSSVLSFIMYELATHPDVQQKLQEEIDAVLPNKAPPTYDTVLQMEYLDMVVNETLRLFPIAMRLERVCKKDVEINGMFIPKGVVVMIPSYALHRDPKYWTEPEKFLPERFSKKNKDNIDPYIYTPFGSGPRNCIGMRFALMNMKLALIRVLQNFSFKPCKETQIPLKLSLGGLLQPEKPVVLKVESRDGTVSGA

Mus musculus [8] = experiment: Volume of distribution at steady state in CD-1 mouse assessed as (R)-3-(5-fluoro-1H-indol-3-yl)pyrrolidine-2,5-dione at 1 mg/kg, iv by LC-MS/MS method; assay type: ADME, organism-based; settings: in vivo
Canis familiaris [9] = experiment: Oral bioavailability in beagle dog assessed as (R)-3-(5-fluoro-1H-indol-3-yl)pyrrolidine-2,5-dione at 3 mg/kg; assay type: ADME, organism-based, Canis lupus familiaris; settings: in vivo
Hepatocyte [10] = experiment: Induction of CYP1A2 mRNA expression in human hepatocytes at <100 uM; assay type: ADME, cell-based
B16-F10 = experiment: Antitumor activity against mouse B16/F10 tumor model administered as monotherapy; assay type: functional
Cytochrome P450 1A2 = biological target: T2, Cytochrome P450 1A2 (Homo sapiens, UniProt P05177); experiment: Time/NADPH-dependent inhibition of CYP1A2 (unknown origin); assay type: ADME
T2 sequence (P05177 whole entry): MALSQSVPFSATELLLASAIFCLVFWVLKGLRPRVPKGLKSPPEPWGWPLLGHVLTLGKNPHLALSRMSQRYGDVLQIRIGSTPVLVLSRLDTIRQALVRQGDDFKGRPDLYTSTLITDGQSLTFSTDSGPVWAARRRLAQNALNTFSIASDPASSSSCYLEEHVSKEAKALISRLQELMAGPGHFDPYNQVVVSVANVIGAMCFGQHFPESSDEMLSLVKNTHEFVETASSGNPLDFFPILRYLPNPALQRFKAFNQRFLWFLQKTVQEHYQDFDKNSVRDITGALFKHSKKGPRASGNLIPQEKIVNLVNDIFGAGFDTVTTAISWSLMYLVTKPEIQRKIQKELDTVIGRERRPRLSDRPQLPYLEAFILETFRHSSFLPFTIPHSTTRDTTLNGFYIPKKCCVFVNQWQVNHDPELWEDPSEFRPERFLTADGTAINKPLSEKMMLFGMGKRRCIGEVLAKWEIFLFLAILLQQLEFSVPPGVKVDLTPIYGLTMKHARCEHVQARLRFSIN

Rattus norvegicus [11] = experiment: AUC (infinity) in Wistar-Han rat assessed as (R)-3-(5-fluoro-1H-indol-3-yl)pyrrolidine-2,5-dione at 3 mg/kg, po; assay type: ADME, organism-based; design: dose 3 mg/kg, route oral, time infinity; settings: in vivo
Canis familiaris [12] = experiment: AUC (infinity) in beagle dog assessed as (R)-3-(5-fluoro-1H-indol-3-yl)pyrrolidine-2,5-dione at 3 mg/kg, po; assay type: ADME, organism-based, Canis lupus familiaris; design: dose 3 mg/kg, route oral, time infinity; settings: in vivo
[13] = biological target: Broad substrate specificity ATP-binding cassette transporter ABCG2 (Homo sapiens, UniProt Q9UNQ0); experiment: Inhibition of BCRP (unknown origin) transfected in MDCK cells assessed as decrease in pitavastatin transport; assay type: cell-based
Chain of Broad substrate specificity ATP-binding cassette transporter ABCG2 (Q9UNQ0 whole entry): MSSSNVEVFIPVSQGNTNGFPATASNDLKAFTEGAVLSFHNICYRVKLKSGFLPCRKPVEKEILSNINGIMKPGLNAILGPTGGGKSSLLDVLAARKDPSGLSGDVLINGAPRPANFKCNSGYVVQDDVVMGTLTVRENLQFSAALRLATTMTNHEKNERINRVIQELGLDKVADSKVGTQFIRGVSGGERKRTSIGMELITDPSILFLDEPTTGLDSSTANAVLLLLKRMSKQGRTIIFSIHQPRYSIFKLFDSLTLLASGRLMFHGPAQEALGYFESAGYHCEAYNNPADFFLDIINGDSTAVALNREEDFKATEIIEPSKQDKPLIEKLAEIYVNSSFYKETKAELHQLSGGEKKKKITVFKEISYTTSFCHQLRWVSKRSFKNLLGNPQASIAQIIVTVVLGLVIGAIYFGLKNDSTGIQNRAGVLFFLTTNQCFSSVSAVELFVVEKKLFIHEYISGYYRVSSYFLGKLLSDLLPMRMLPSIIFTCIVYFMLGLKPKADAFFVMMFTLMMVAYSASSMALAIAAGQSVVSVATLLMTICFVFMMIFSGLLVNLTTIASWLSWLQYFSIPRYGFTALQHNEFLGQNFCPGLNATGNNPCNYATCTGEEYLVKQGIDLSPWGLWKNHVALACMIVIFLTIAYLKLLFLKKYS

Cytochrome P450 2C19 [14] = biological target: T1, Cytochrome P450 2C19; experiment: Time/NADPH-dependent inhibition of CYP2C19 (unknown origin); assay type: ADME
[15] = Drug metabolism in dog hepatocytes assessed as oxidation; assay type: ADME, cell-based, Canis lupus familiaris, Hepatocyte
Hepatocyte [16] = experiment: Induction of CYP2B6 mRNA expression in human hepatocytes at <100 uM; assay type: ADME, cell-based
[17] = biological target: Tryptophan 2,3-dioxygenase (Homo sapiens, UniProt P48775); experiment: Inhibition of human TDO2 using tryptophan as substrate after 22 mins by LC-MS/MS method
Chain of Tryptophan 2,3-dioxygenase (P48775 whole entry): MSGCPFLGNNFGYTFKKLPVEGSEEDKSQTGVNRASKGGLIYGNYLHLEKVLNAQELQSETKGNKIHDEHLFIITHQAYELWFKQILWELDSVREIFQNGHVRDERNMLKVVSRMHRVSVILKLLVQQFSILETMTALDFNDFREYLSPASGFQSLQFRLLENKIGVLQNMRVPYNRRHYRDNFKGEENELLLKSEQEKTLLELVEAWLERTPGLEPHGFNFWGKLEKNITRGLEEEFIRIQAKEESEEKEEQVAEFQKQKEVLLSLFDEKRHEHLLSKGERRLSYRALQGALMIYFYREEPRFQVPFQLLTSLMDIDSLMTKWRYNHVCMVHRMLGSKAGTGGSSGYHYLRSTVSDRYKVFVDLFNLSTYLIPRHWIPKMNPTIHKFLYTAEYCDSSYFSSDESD

Canis familiaris [18] = experiment: AUC (infinity) in beagle dog assessed as (R)-3-(5-fluoro-1H-indol-3-yl)pyrrolidine-2,5-dione at 1 mg/kg, iv by LC-MS/MS method; assay type: ADME, organism-based, Canis lupus familiaris; design: dose 1 mg/kg, route intravenous, time infinity; settings: in vivo; outline: as §1
Mus musculus [19] = experiment: Half life in CD-1 mouse assessed as (R)-3-(5-fluoro-1H-indol-3-yl)pyrrolidine-2,5-dione at 3 mg/kg, po; assay type: ADME, organism-based; settings: in vivo
Mus musculus [20] = experiment: In vivo inhibition of human IDO-1 expressed in non-tumor-bearing mouse assessed as reduction in plasma L-kynurenine levels at >= 200 mg/kg after 1 hr relative to control; assay type: functional
Cytochrome P450 2D6 = Cytochrome P450 2D6 (Homo sapiens, UniProt P10635); experiment: Time/NADPH-dependent inhibition of CYP2D6 (unknown origin); assay type: ADME
Chain of Cytochrome P450 2D6 (P10635 whole entry): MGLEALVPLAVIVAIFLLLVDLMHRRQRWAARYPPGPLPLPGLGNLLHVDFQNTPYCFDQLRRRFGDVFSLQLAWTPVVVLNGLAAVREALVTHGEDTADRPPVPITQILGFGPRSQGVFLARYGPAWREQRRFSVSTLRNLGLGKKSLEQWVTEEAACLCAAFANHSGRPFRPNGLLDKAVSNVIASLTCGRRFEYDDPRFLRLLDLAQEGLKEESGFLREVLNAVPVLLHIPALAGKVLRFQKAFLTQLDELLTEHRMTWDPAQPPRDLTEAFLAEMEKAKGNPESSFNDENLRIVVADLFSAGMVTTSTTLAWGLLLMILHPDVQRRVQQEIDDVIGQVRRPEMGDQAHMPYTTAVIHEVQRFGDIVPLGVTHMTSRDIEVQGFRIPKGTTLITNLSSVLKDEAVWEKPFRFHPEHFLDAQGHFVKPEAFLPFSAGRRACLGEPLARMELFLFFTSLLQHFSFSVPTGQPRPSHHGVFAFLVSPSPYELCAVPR

Cytochrome P450 2C19 [21] = biological target: T1, Cytochrome P450 2C19; experiment: Time-dependent inhibition of CYP2C19 (unknown origin); assay type: ADME
Rattus norvegicus [22] = experiment: Half life in Wistar-Han rat assessed as (R)-3-(5-fluoro-1H-indol-3-yl)pyrrolidine-2,5-dione at 3 mg/kg, po; assay type: ADME, organism-based; settings: in vivo

Question: What does the source list for `O=C1CC(c2c[nH]c3ccc(F)cc23)C(=O)N1` (centres undefined) [PF-06840003]?
Answer: Activity (Renca): Active; Activity (CT26): Active; Drug excretion [1]: < 1 %ID; t1/2 (Canis familiaris [2]): 50.4 min; IC50 (Cytochrome P450 2C19 [3]): 78 µM; Vdss (Canis familiaris [4]): 0.957 L/kg; AUC (Rattus norvegicus [5]): 2520 ng·h/mL; inhibition (INH) (Cytochrome P450 2C9): Not Active; AUC (Mus musculus [6]): 2170 ng·h/mL; inhibition [7]: inactive; TDI (Cytochrome P450 3A4): Not Active; Vdss (Mus musculus [8]): 0.787 L/kg; F (Canis familiaris [9]): 18.6%; Activity (Hepatocyte [10]): Not Active; Activity (B16-F10): Active; inhibition (INH) (Cytochrome P450 1A2): Not Active; AUC (Rattus norvegicus [11]): 6940 ng·h/mL; AUC (Canis familiaris [12]): 237 ng·h/mL; IC50 [13]: 65.4 µM; inhibition (INH) (Cytochrome P450 2C19 [14]): Not Active; Drug metabolism [15]: Metabolite_Detected; Activity (Hepatocyte [16]): Not Active; IC50 [17]: 140 µM; AUC (Canis familiaris [18]): 423 ng·h/mL; t1/2 (Mus musculus [19]): 2.48 h; inhibition (INH) (Mus musculus [20]): >=54%; inhibition (INH) (Cytochrome P450 2D6): Not Active; TDI (Cytochrome P450 2C19 [21]): Not Active; t1/2 (Rattus norvegicus [22]): 2.42 h
